This is an account of results in ChEMBL document CHEMBL6182897, “Salamandamide Lipodipeptides Are Biosynthetic Intermediate Shunt Products of the Nonamodular Nonribosomal Peptide Assembly Lines of the Viscosin Family” (J Nat Prod, 2025).

The structures appear in SMILES notation. Active and inactive are the calls of the source. The rule behind the calls is not given here.

The species named for one data set is Homo sapiens. Kind of data set: Inhibition of human leukocyte elastase using MeoSuc-Ala-Ala-Pro-Val-AMC as substrate incubated for 10 mins.
Data set [1] relates to Escherichia coli. Nature of the data set: Antibacterial activity against Escherichia coli ATCC25922 assessed as bacterial growth inhibition incubated for overnight by CLSI-protocol based broth micro-dilution assay. The class given is functional, organism-based. The procedure, abridged: (§1)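 Broth microdilution MIC in cation-adjusted Mueller-Hinton medium, following CLSI. Compound in 2-fold serial dilution; bacteria at a final 5 × 10^5 CFU/mL. Incubated overnight at 37 °C. MIC taken as the lowest concentration preventing visible growth.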
A general note: Dilution methods test growth across graded concentrations, often in twofold steps.

The subject of another data set is Acinetobacter baumannii. Kind of data set: Antibacterial activity against Acinetobacter baumannii 09987 assessed as bacterial growth inhibition incubated for overnight by CLSI-protocol based broth micro-dilution assay. The data set is classed as functional, organism-based. In short, it runs like this: as §1
Data set [2] has as its system Enterococcus faecium. Kind of data set: Antibacterial activity against vancomycin-resistant Enterococcus faecium U200 assessed as bacterial growth inhibition incubated for overnight by CLSI-protocol based broth micro-dilution assay. The class given is functional, organism-based. In short, it runs like this:
(§2)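 Broth microdilution per CLSI in cation-adjusted Mueller-Hinton medium (casein, beef extract, starch). Twofold serial compound dilutions were inoculated at a final 5 × 10^5 CFU/mL and incubated overnight at 37 °C. MIC was the lowest concentration with no visible growth.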

The subject of data set [3] is Severe acute respiratory syndrome coronavirus 2. Kind of data set: Inhibition of SARS CoV-2 MPro using Boc-Abu-Tle-Leu-Gln-AMC as substrate incubated for 10 mins. The procedure, abridged:
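Purified SARS-CoV-2 main protease (cysteine protease) was assayed with a fluorogenic peptide substrate. AMC release was followed continuously over 10 min.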

Another data set relates to Bacillus subtilis. Nature of the data set: Antibacterial activity against Bacillus subtilis 168 assessed as bacterial growth inhibition incubated for overnight by CLSI-protocol based broth micro-dilution assay. The data set is classed as functional, organism-based. In short, it runs like this:
as §1

Data set [4] has as its system Escherichia coli. Nature of the data set: Antibacterial activity against Escherichia coli C600 harboring Tn10 deltalpxC deltatolC mutant assessed as bacterial growth inhibition incubated for overnight by CLSI-protocol based broth micro-dilution assay. The data set is classed as functional, organism-based. In short, it runs like this: as §2
Data set [5] has as its system Enterococcus faecium. Kind of data set: Antibacterial activity against Enterococcus faecium 115.2 assessed as bacterial growth inhibition incubated for overnight by CLSI-protocol based broth micro-dilution assay. The data set is classed as functional, organism-based. The procedure, abridged: as §1
For data set [6], the system named is Candida albicans. Nature of the data set: Antifungal activity against Candida albicans Tu01 assessed as inhibition of fungal growth incubated for 48 hrs by TECAN M200 microtiter plate reader analysis. The class given is functional, organism-based. In short, it runs like this:
(§3)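 EUCAST broth microdilution with direct colony suspension inoculum of 0.5–2.5 × 10^5 CFU/mL, using clinical Candida isolates. Medium was MOPS-buffered RPMI 1640 with glucose to a final 2%, pH 7.0. Plates incubated 48 h at 37 °C, then read at 530 nm to give MIC.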

Data set [7] has as its system Candida albicans. Nature of the data set: Antifungal activity against Candida albicans ATCC90028 assessed as inhibition of fungal growth incubated for 48 hrs by TECAN M200 microtiter plate reader analysis. The data set is classed as functional, organism-based. In short, it runs like this:
as §3

The test system of another data set is Enterococcus faecalis. Nature of the data set: Antibacterial activity against Enterococcus faecalis ATCC29212 assessed as bacterial growth inhibition incubated for overnight by CLSI-protocol based broth micro-dilution assay. The data set is classed as functional, organism-based. The procedure, abridged:
as §1

Data set [8] deals with Neisseria gonorrhoeae. Nature of the data set: Antibacterial activity against Neisseria gonorrhoeae ATCC19424 assessed as bacterial growth inhibition incubated for overnight by CLSI-protocol based broth micro-dilution assay. The class given is functional, organism-based. The procedure, abridged:
(§4)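 Neisseria MIC by CLSI broth microdilution in cation-adjusted Mueller-Hinton medium supplemented with 2.5% fetal bovine serum. Compound in 2-fold serial dilution; final inoculum 5 × 10^5 CFU/mL. Incubated overnight at 37 °C. MIC is the lowest concentration with no visible growth.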

For data set [9], the system named is Enterococcus faecium. Nature of the data set: Antibacterial activity against Enterococcus faecium K209.5 assessed as bacterial growth inhibition incubated for overnight by CLSI-protocol based broth micro-dilution assay. The class given is functional, organism-based. In short, it runs like this:
as §1

Data set [10] deals with Candida albicans. Kind of data set: Antifungal activity against Candida albicans Tu03 assessed as inhibition of fungal growth incubated for 48 hrs by TECAN M200 microtiter plate reader analysis. The data set is classed as functional, organism-based. The procedure, abridged:
as §3

Data set [11] addresses Procathepsin L (Homo sapiens) (UniProt P07711). Nature of the data set: Inhibition of human Cathepsin L using Z-Phe-Arg-pNA as substrate incubated for 60 mins.
For a further data set, the system named is Staphylococcus aureus. Nature of the data set: Antibacterial activity against Staphylococcus aureus ATCC29213 assessed as bacterial growth inhibition incubated for overnight by CLSI-protocol based broth micro-dilution assay. The data set is classed as functional, organism-based. The procedure, abridged: as §1
The test system of data set [12] is Caco-2. Nature of the data set: Cytotoxicity against human Caco-2 cells assessed as cell count up to 10 uM measured after 48 hrs by Hoechst dye based analysis. The class given is toxicity. The settings on record: caco-2, 48 h.
The test system of data set [13] is Enterococcus faecium. Kind of data set: Antibacterial activity against Enterococcus faecium BM4147-1 assessed as bacterial growth inhibition incubated for overnight by CLSI-protocol based broth micro-dilution assay. The data set is classed as functional, organism-based. The procedure, abridged: as §1
A further data set has as its system Pseudomonas aeruginosa. Nature of the data set: Antibacterial activity against Pseudomonas aeruginosa ATCC27853 assessed as bacterial growth inhibition incubated for overnight by CLSI-protocol based broth micro-dilution assay. The data set is classed as functional, organism-based. The procedure, abridged:
as §1

The test system of another data set is Klebsiella pneumoniae. Kind of data set: Antibacterial activity against Klebsiella pneumoniae ATCC12657 assessed as bacterial growth inhibition incubated for overnight by CLSI-protocol based broth micro-dilution assay. The class given is functional, organism-based. The procedure, abridged: as §1
The subject of data set [14] is Candida albicans. Nature of the data set: Antifungal activity against Candida albicans Tu02 assessed as inhibition of fungal growth incubated for 48 hrs by TECAN M200 microtiter plate reader analysis. The class given is functional, organism-based. The procedure, abridged: as §3
Another data set relates to HeLa. Kind of data set: Cytotoxicity against human HeLa cells measured after 24 hrs by resazurin staining based analysis. The class given is functional, cell-based. The procedure, abridged: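 HeLa cells in RPMI with 10% FBS were seeded at 1 × 10^4 per well onto 2-fold compound dilutions, run in duplicate. Incubation was 24 h at 37 °C, 5% CO2. Resazurin was then added (200 μM final) and incubated overnight. Resorufin fluorescence (ex 560/em 600 nm) was read relative to untreated control.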

The subject of the next data set is Nakaseomyces glabratus. Kind of data set: Antifungal activity against Candida glabrata Tu04 assessed as inhibition of fungal growth incubated for 48 hrs by TECAN M200 microtiter plate reader analysis. The data set is classed as functional, organism-based. In short, it runs like this:
as §3

Data set [15] has as its system Enterococcus faecium. Kind of data set: Antibacterial activity against vancomycin-resistant Enterococcus faecium BM4147 assessed as bacterial growth inhibition incubated for overnight by CLSI-protocol based broth micro-dilution assay. The data set is classed as functional, organism-based. In short, it runs like this:
as §2

The subject of data set [16] is Enterococcus faecium. Kind of data set: Antibacterial activity against vancomycin-resistant Enterococcus faecium 6011 assessed as bacterial growth inhibition incubated for overnight by CLSI-protocol based broth micro-dilution assay. The class given is functional, organism-based. The procedure, abridged:
as §2

Data set [17] concerns Caco-2. Kind of data set: Cytotoxicity against human Caco-2 cells assessed as cell count up to 10 uM by Hoechst dye based analysis. The data set is classed as toxicity. As to conditions: caco-2, 10 µM.
Data set [18] has as its system Neisseria gonorrhoeae. Kind of data set: Antibacterial activity against Neisseria gonorrhoeae S1441 assessed as bacterial growth inhibition incubated for overnight by CLSI-protocol based broth micro-dilution assay. The data set is classed as functional, organism-based. The procedure, abridged: as §4
For a further data set, the system named is Candida tropicalis. Kind of data set: Antifungal activity against Candida tropicalis Tu05 assessed as inhibition of fungal growth incubated for 48 hrs by TECAN M200 microtiter plate reader analysis. The class given is functional, organism-based. In short, it runs like this: as §3
A further data set deals with Klebsiella aerogenes. Kind of data set: Antibacterial activity against Enterobacter aerogenes ATCC13048 assessed as bacterial growth inhibition incubated for overnight by CLSI-protocol based broth micro-dilution assay. The data set is classed as functional, organism-based. The procedure, abridged: as §1
Data set [19] has as its system SARS-CoV-2. Kind of data set: Antiviral activity against SARS-CoV-2 expressing mNeonGreen infected in human Caco-2 cells at 0.26 MOI assessed as reduction in infection rate at 2.5 to 10 uM for 48 hrs post infection by Hoechst dye based analysis relative to control. The class given is functional, Severe acute respiratory syndrome coronavirus 2. Set-up: scale not given: the % may be the effect or the level left. The settings on record: dose 2.5-10 µM.

Data set [20] has as its system SARS-CoV-2. Nature of the data set: Antiviral activity against SARS-CoV-2 expressing mNeonGreen infected in human Caco-2 cells at 0.26 MOI assessed as reduction in infection rate at 5 to 10 uM pre-treated with compound for 2.5 hrs followed by viral infection and measured after 48 hrs by Hoechst dye based analysis relative to control. The data set is classed as functional, Severe acute respiratory syndrome coronavirus 2. More on the design: scale not given: the % may be the effect or the level left. As to conditions: dose 5-10 µM, time 50.5 hrs.

Data set [21] relates to SARS-CoV-2. Nature of the data set: Antiviral activity against SARS-CoV-2 expressing mNeonGreen infected in Caco-2 cells at 0.26 MOI assessed as reduction in infection rate for 48 hrs post infection by Hoechst dye based analysis. The data set is classed as functional, organism-based. As to conditions: Severe acute respiratory syndrome coronavirus 2, Caco-2, 48 h.
The nature of data set [22]: Cytotoxicity against human Caco-2 cells assessed as cell count for 48 hrs by Hoechst dye based analysis. The data set is classed as toxicity.

Sequence of Procathepsin L (Homo sapiens) (P07711 114-333 limits assumed): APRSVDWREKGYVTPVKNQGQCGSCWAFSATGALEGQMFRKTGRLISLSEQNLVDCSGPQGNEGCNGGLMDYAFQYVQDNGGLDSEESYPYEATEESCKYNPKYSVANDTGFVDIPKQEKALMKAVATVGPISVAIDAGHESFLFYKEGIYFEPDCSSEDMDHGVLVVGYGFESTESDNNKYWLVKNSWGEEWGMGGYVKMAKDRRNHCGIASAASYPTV

With `CCCCCCC[C@@H](O)CC(=O)N[C@@H](CC(C)C)C(=O)N[C@@H](CCC(N)=O)C(=O)O`, the inhibition entry (in the data set listed under Homo sapiens; in data set [3]; in data set [11]) was “inactive” in each case. Besides, the outcome with Escherichia coli [1], with Acinetobacter baumannii, in the data set with Enterococcus faecium [2], with Bacillus subtilis, with Escherichia coli [4] and with Enterococcus faecium [5] was inactive. In addition, the outcome in the data set with Candida albicans [6], with Candida albicans [7], in the data set with Enterococcus faecalis, in the data set on Neisseria gonorrhoeae [8], in the data set on Enterococcus faecium [9] and with Candida albicans [10] was inactive. For the same compound, the result in the data set with Staphylococcus aureus, in the data set on Enterococcus faecium [13], in the data set with Pseudomonas aeruginosa, with Klebsiella pneumoniae, in the data set with Candida albicans [14] and in the data set on HeLa was inactive. The outcome in the data set with Nakaseomyces glabratus, with Enterococcus faecium [15], with Enterococcus faecium [16], in the data set on Neisseria gonorrhoeae [18], in the data set on Candida tropicalis and with Klebsiella aerogenes was inactive. The Activity entry in the data set with Caco-2 [12] and in the data set with Caco-2 [17] was “Toxic” each time.

As for `CCCCCCC[C@@H](O)CC(=O)N[C@@H](CC(C)C)C(=O)N[C@H](CCC(N)=O)C(=O)N[C@H]1C(=O)N[C@H](C(C)C)C(=O)N[C@H](CC(C)C)C(=O)N[C@H](CO)C(=O)N[C@@H](CC(C)C)C(=O)N[C@H](CO)C(=O)N[C@@H]([C@@H](C)CC)C(=O)O[C@@H]1C`, the Activity is 60% with SARS-CoV-2 [19], 85% in the data set on SARS-CoV-2 [20], “Non-toxic” in the data set on Caco-2 [12] and “Non-toxic” with Caco-2 [17]. Further, the EC50 in the data set on SARS-CoV-2 [21] was 3.3 µM. The CC50 at 48 h in data set [22] is more than 20 µM.

For orientation: EC50 means the concentration needed to bring the measured effect to its halfway point. One may read the CC50 as the concentration that lowers cell viability or growth by half.
